Consider 2 compounds from ChEMBL document CHEMBL4814057, “4-4-(Anilinomethyl)-3-[4-(trifluoromethyl)phenyl]-1H-pyrazol-1-ylbenzoic acid derivatives as potent anti-gram-positive bacterial agents” (Eur J Med Chem, 2021).

For experiment [1], the system named is Staphylococcus aureus. The experiment can be described thus: Inhibition of lipid synthesis in Staphylococcus aureus ATCC 29213 at 8 times MIC measured by liquid scintillation counter. The format is functional. Put shortly:
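Early-exponential S. aureus ATCC 29213 in CAMHBII exposed to drug at 8x MIC in triplicate tubes. Lipids extracted with chloroform/water. Organic phase dried and counted by liquid scintillation.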

Experiment [2] relates to Enterococcus faecium. As to the kind of experiment: Antimicrobial activity against vancomycin-resistant Enterococcus faecium clinical isolate 1094112 by CLSI-based broth microdilution assay. It counts as functional. (In general: Dilution methods test growth across graded concentrations, often in twofold steps.)
The subject of the next experiment is Enterococcus faecalis. The experiment can be described thus: Antimicrobial activity against vancomycin-susceptible Enterococcus faecalis ATCC 29212 assessed as bacterial growth inhibitions by CLSI protocol based microdilution method.
For experiment [3], the system named is Staphylococcus aureus. As to the kind of experiment: Antimicrobial activity against methicillin-susceptible Staphylococcus aureus ATCC 25923 assessed as bacterial growth inhibitions by CLSI protocol based microdilution method. It counts as functional.
In experiment [4] the test system is Enterococcus faecium. As to the kind of experiment: Antimicrobial activity against vancomycin-resistant Enterococcus faecium clinical isolate 1088925 by CLSI-based broth microdilution assay. The format is functional.
For experiment [5], the system named is Staphylococcus aureus. As to the kind of experiment: Antimicrobial activity against methicillin-sensitive Staphylococcus aureus clinical isolate 1088626 by CLSI-based broth microdilution assay. It counts as functional.
Experiment [6] relates to Enterococcus faecium. The experiment can be described thus: Antimicrobial activity against vancomycin-resistant Enterococcus faecium clinical isolate 1100440 by CLSI-based broth microdilution assay. The format is functional.
The subject of experiment [7] is Staphylococcus aureus. The experiment can be described thus: Antimicrobial activity against methicillin-resistant Staphylococcus aureus clinical isolate 1088610 by CLSI-based broth microdilution assay. It counts as functional.
For experiment [8], the system named is Staphylococcus aureus. As to the kind of experiment: Antimicrobial activity against methicillin-resistant Staphylococcus aureus ATCC 700699 assessed as bacterial growth inhibitions by CLSI protocol based microdilution method. The format is functional.
Experiment [9] deals with Staphylococcus aureus. The experiment can be described thus: Antibacterial activity against methicillin resistant Staphylococcus aureus ATCC 700699 persisters assessed as reduction in viability at 64 times MIC by colony counting method. It counts as functional, organism-based. Put shortly:
(§1)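 Stationary-phase S. aureus from overnight CAMHB culture (35 °C, 200 rpm), washed thrice in PBS, diluted to ~5 × 10^8 CFU/ml. Incubated with antibiotic at 35 °C, 200 rpm. Aliquots taken at set times, washed, serially diluted in PBS, drop-plated (6 × 6) on TSA with 5% sheep blood. Colonies counted after 18–20 h at 35 °C. Triplicates.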

Experiment [10] has as its system Enterococcus faecium. The experiment can be described thus: Antimicrobial activity against vancomycin-resistant Enterococcus faecium clinical isolate 1088168 by CLSI-based broth microdilution assay. It counts as functional.
In experiment [11] the test system is Enterococcus faecium. As to the kind of experiment: Antimicrobial activity against vancomycin-resistant Enterococcus faecium clinical isolate 1088051 by CLSI-based broth microdilution assay. It counts as functional.
Experiment [12] concerns Staphylococcus aureus. As to the kind of experiment: Antimicrobial activity against methicillin-sensitive Staphylococcus aureus clinical isolate 1088105 by CLSI-based broth microdilution assay. It counts as functional.
In another experiment the test system is Bacillus subtilis. As to the kind of experiment: Antimicrobial activity against Bacillus subtilis ATCC 6623 assessed as bacterial growth inhibitions by CLSI protocol based microdilution method. The format is functional. Put shortly: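 Broth microdilution starting at 50 µg/ml with 2-fold serial dilutions; run in triplicate.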
Experiment [13] has as its system Enterococcus faecium. As to the kind of experiment: Antimicrobial activity against vancomycin-resistant Enterococcus faecium clinical isolate 1088228 by CLSI-based broth microdilution assay. The format is functional.
Experiment [14] has as its system Staphylococcus aureus. As to the kind of experiment: Antibacterial activity against methicillin resistant Staphylococcus aureus ATCC 700699 persisters assessed as reduction in viability at 16 times MIC by colony counting method. The format is functional, organism-based. Put shortly: as §1
Experiment [15] has as its system Staphylococcus aureus. As to the kind of experiment: Antimicrobial activity against methicillin-sensitive Staphylococcus aureus ATCC 29213 by CLSI-based broth microdilution assay. It counts as functional.
Experiment [16] deals with Staphylococcus aureus. The experiment can be described thus: Antibiofilm activity against Staphylococcus aureus UAMS-1 assessed as destruction catheter-associated biofilm formation measured after 48 hrs (reference value: 1.53 x 10^8). It counts as functional. Put shortly: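 Plasma-coated catheters colonised for 24 h at 37 °C with gentle shaking, starting from ~1 × 10^7 CFU of MSSA UAMS-1 in biofilm medium (TSB plus glucose and NaCl). […] Medium renewed at 24 h. Catheters (n = 3) sonicated at 48 h and plated on TSA for CFU per catheter.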

Experiment [17] deals with Enterococcus faecium. The experiment can be described thus: Antimicrobial activity against vancomycin-resistant Enterococcus faecium clinical isolate 1091720 by CLSI-based broth microdilution assay. It counts as functional.
Experiment [18] relates to Enterococcus faecium. The experiment can be described thus: Antimicrobial activity against vancomycin-resistant Enterococcus faecium clinical isolate 1089544 by CLSI-based broth microdilution assay. It counts as functional.
Experiment [19] concerns Staphylococcus aureus. The experiment can be described thus: Antimicrobial activity against antibiotic-resistant Staphylococcus aureus BM-2312 assessed as bacterial growth inhibitions by CLSI protocol based microdilution method. The format is functional.
In experiment [20] the test system is Staphylococcus aureus. The experiment can be described thus: Antimicrobial activity against methicillin-resistant Staphylococcus aureus clinical isolate 1088888 by CLSI-based broth microdilution assay. The format is functional.
The subject of experiment [21] is Staphylococcus aureus. The experiment can be described thus: Antibacterial activity against vancomycin-intermediate susceptible Staphylococcus aureus ATCC 25923 assessed as bacterial growth inhibition by measuring fold increase in MIC between 8 passages by broth dilution method. The format is functional.
Experiment [22] concerns Staphylococcus aureus. As to the kind of experiment: Antimicrobial activity against Staphylococcus aureus ATCC 29213 assessed as inhibition of cell wall synthesis at 8 times MIC measured by liquid scintillation counter. It counts as functional. Put shortly: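 Early-exponential S. aureus ATCC 29213 resuspended in M9 minimal medium. Drug added at 8x MIC, pre-incubated 30 min at 37 °C. [14C]N-acetylglucosamine (0.4 µCi/reaction) added, 45 min at 37 °C. Stopped with 8% SDS, heated 95 °C for 30 min, spotted onto nitrocellulose filters, washed with 0.1% SDS. Counted by liquid scintillation. Triplicate.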

Experiment [23] relates to Enterococcus faecium. As to the kind of experiment: Antimicrobial activity against vancomycin-resistant Enterococcus faecium clinical isolate 1091563 by CLSI-based broth microdilution assay. It counts as functional.
For experiment [24], the system named is Enterococcus faecium. As to the kind of experiment: Antimicrobial activity against vancomycin-resistant Enterococcus faecium ATCC 700221 assessed as bacterial growth inhibitions by CLSI protocol based microdilution method. The format is functional.
Experiment [25] relates to Staphylococcus aureus. The experiment can be described thus: Antimicrobial activity against methicillin-resistant Staphylococcus aureus clinical isolate 1088064 by CLSI-based broth microdilution assay. It counts as functional.
Experiment [26] relates to Staphylococcus aureus. The experiment can be described thus: Antimicrobial activity against methicillin-resistant Staphylococcus aureus clinical isolate 1089106 by CLSI-based broth microdilution assay. It counts as functional.
Experiment [27] has as its system Enterococcus faecium. As to the kind of experiment: Antimicrobial activity against vancomycin-resistant Enterococcus faecium clinical isolate 1091282 by CLSI-based broth microdilution assay. It counts as functional.

≈ marks a conversion by molar mass, not a printed value. Calls of active or inactive are those of the source. No cut-off for these calls is given here. A value given as a limit tells only on which side of the number the result lay.

`C/C=C/C/C=C/CCC(=O)[C@H]1O[C@H]1C(N)=O` [CERULENIN]: the “inhibition (INH)” value in the experiment with Staphylococcus aureus [1] amounted to 71.9%.
One may read the MIC as the lowest concentration found to suppress growth. As for `CN[C@H](CC(C)C)C(=O)N[C@H]1C(=O)N[C@@H](CC(N)=O)C(=O)N[C@H]2C(=O)N[C@H]3C(=O)N[C@H](C(=O)N[C@H](C(=O)O)c4cc(O)cc(O)c4-c4cc3ccc4O)[C@H](O)c3ccc(c(Cl)c3)Oc3cc2cc(c3O[C@@H]2O[C@H](CO)[C@@H](O)[C@H](O)[C@H]2O[C@H]2C[C@](C)(N)[C@H](O)[C@H](C)O2)Oc2ccc(cc2Cl)[C@H]1O` [VANCOMYCIN], the MIC in the experiment with Enterococcus faecium [2] was greater than 64 µg/mL; in the experiment with Enterococcus faecalis, 3.12 µg/mL (≈ 2.15 µM); with Staphylococcus aureus [3] it was 0.78 µg/mL (≈ 0.538 µM); against Enterococcus faecium [4], greater than 64 µg/mL; against Staphylococcus aureus [5] it was 0.25 µg/mL (≈ 0.173 µM); with Enterococcus faecium [6] it was greater than 64 µg/mL. The MIC is 64 µg/mL (≈ 44.2 µM) with Staphylococcus aureus [7]; 3.12 µg/mL (≈ 2.15 µM) in the experiment with Staphylococcus aureus [8]; greater than 64 µg/mL in the experiment on Enterococcus faecium [10]; 64 µg/mL (≈ 44.2 µM) in the experiment on Enterococcus faecium [11]; 0.25 µg/mL (≈ 0.173 µM) against Staphylococcus aureus [12]; 0.19 µg/mL (≈ 0.131 µM) with Bacillus subtilis. Further, the MIC against Enterococcus faecium [13] was greater than 64 µg/mL; against Staphylococcus aureus [15], 0.25 µg/mL (≈ 0.173 µM); against Enterococcus faecium [17], 64 µg/mL (≈ 44.2 µM); against Enterococcus faecium [18], greater than 64 µg/mL; in the experiment with Staphylococcus aureus [19], 0.78 µg/mL (≈ 0.538 µM); with Staphylococcus aureus [20], greater than 64 µg/mL. In addition, the MIC with Enterococcus faecium [23] is 64 µg/mL (≈ 44.2 µM); in the experiment with Enterococcus faecium [24], greater than 50 µg/mL; against Staphylococcus aureus [25] it was 64 µg/mL (≈ 44.2 µM); in the experiment on Staphylococcus aureus [26], 64 µg/mL (≈ 44.2 µM); in the experiment on Enterococcus faecium [27], greater than 64 µg/mL. Moreover, the result in the experiment on Staphylococcus aureus [9], in the experiment on Staphylococcus aureus [14] and in the experiment with Staphylococcus aureus [21] was inactive. In addition, in the experiment with Staphylococcus aureus [16], the Activity was 1.16 10^7CFU. Further, the “inhibition (INH)” value in the experiment with Staphylococcus aureus [22] amounted to 87.3%.
